A word on the IC50: it is the concentration at which inhibition is half-maximal.

The values that follow come from ChEMBL document CHEMBL4004857, “Synthesis and biological evaluation of novel pyrazolic chalcone derivatives as novel hepatocellular carcinoma therapeutics” (Eur J Med Chem, 2017).

Activity calls are given as the source filed them. The rule behind the calls is not given here.

The first assay has as its system Huh-7. The experiment in a line: Cytotoxicity against human HuH7 cells assessed as growth inhibition after 72 hrs by SRB assay. Format: functional, cell-based. The settings on record: Huh-7, 72 h. In short, it runs like this: (§1)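 Cells seeded at 2000–3000 per well and grown 24 h at 37C, then treated in triplicate with compounds dissolved in DMSO over a 40–0.3 range for 72 h. Cells were fixed with 10% TCA for 1 h, stained with 0.4% SRB in 1% acetic acid, washed with 1% acetic acid and air-dried. Bound dye was solubilized in 10 mM Tris base and read at 515 nm. % inhibition and IC50 were calculated against DMSO-only controls.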
(In general: In SRB staining, fixed cells bind dye roughly in proportion to their protein.)
`COc1cc(OC)c(C(=O)/C=C/c2cn(-c3ccccc3)nc2-c2ccncc2)c(OC)c1`: the IC50 came out at 2600 nM.
The same measure, in the same setting: in the case of `COc1cc(OC)c(C(=O)/C=C/c2cn(-c3ccccc3)nc2-c2cccnc2)c(OC)c1` it was 500 nM.

For the next assay, the system named is MCF7. The experiment in a line: Cytotoxicity against human MCF7 cells assessed as growth inhibition after 72 hrs by SRB assay. Format: functional, cell-based. The settings on record: MCF7, 72 h. The method in brief: as §1
With `COc1cc(OC)c(C(=O)/C=C/c2cn(-c3ccccc3)nc2-c2ccncc2)c(OC)c1`, the concentration for half-maximal inhibition (IC50) came out at 1600 nM.
Same read-out and setting: for `COc1cc(OC)c(C(=O)/C=C/c2cn(-c3ccccc3)nc2-c2cccnc2)c(OC)c1` the value was 1000 nM.

For the next assay, the system named is HCT-116. As to the kind of experiment: Cytotoxicity against human HCT116 cells assessed as growth inhibition after 72 hrs by SRB assay. The class given is functional, cell-based. As to conditions: HCT-116, 72 h. In short, it runs like this: as §1
As for `COc1cc(OC)c(C(=O)/C=C/c2cn(-c3ccccc3)nc2-c2ccncc2)c(OC)c1`, the IC50 came to 600 nM.
Turning to `COc1cc(OC)c(C(=O)/C=C/c2cn(-c3ccccc3)nc2-c2cccnc2)c(OC)c1`, the IC50 stood at 300 nM.

The species entered for the next assay is Homo sapiens. The experiment in a line: Inhibition of tubulin polymerization (unknown origin).
Settings: not given
Take `COc1cc(OC)c(C(=O)/C=C/c2cn(-c3ccccc3)nc2-c2ccncc2)c(OC)c1`: the inhibition result is “inactive”.
On the same count and under the same terms, for `COc1cc(OC)c(C(=O)/C=C/c2cn(-c3ccccc3)nc2-c2cccnc2)c(OC)c1` the value was “inactive”.

The subject of a further assay is HepG2. As to the kind of experiment: Cytotoxicity against human HepG2 cells assessed as growth inhibition after 72 hrs by SRB assay. The class given is functional, cell-based. The settings on record: HepG2, 72 h. In short, it runs like this: as §1
In the case of `COc1cc(OC)c(C(=O)/C=C/c2cn(-c3ccccc3)nc2-c2ccncc2)c(OC)c1`, the half-inhibitory concentration (IC50) is 1700 nM.
As to `COc1cc(OC)c(C(=O)/C=C/c2cn(-c3ccccc3)nc2-c2cccnc2)c(OC)c1`, the 50% inhibitory concentration (IC50) worked out at 1400 nM.

Another assay has as its system Mahlavu. As to the kind of experiment: Cytotoxicity against human Mahlavu cells assessed as growth inhibition after 72 hrs by SRB assay. The class given is functional, cell-based.
Settings: not given
In short, it runs like this: as §1
`COc1cc(OC)c(C(=O)/C=C/c2cn(-c3ccccc3)nc2-c2ccncc2)c(OC)c1`: the IC50 turned out to be 1100 nM.
The same measure, in the same setting: for `COc1cc(OC)c(C(=O)/C=C/c2cn(-c3ccccc3)nc2-c2cccnc2)c(OC)c1` the value was 1100 nM.

The next assay relates to SNU-475. The experiment in a line: Cytotoxicity against human SNU475 cells assessed as growth inhibition after 72 hrs by SRB assay. Format: functional, cell-based. The settings on record: SNU-475, 72 h. In short, it runs like this:
as §1
`COc1cc(OC)c(C(=O)/C=C/c2cn(-c3ccccc3)nc2-c2ccncc2)c(OC)c1`: the half-maximal inhibitory concentration (IC50) was 1400 nM.
Same read-out and setting: in the case of `COc1cc(OC)c(C(=O)/C=C/c2cn(-c3ccccc3)nc2-c2cccnc2)c(OC)c1` it was 800 nM.

The next assay has as its system MCF-12A. The experiment in a line: Cytotoxicity against human MCF12A cells assessed as growth inhibition after 72 hrs by SRB assay.
Settings: not given
The class given is cell-based. The method in brief:
as §1
Regarding `COc1cc(OC)c(C(=O)/C=C/c2cn(-c3ccccc3)nc2-c2ccncc2)c(OC)c1`, the IC50 turned out to be 8200 nM.
Turning to `COc1cc(OC)c(C(=O)/C=C/c2cn(-c3ccccc3)nc2-c2cccnc2)c(OC)c1`, the IC50 was 1200 nM.

Another assay has as its system MRC5. As to the kind of experiment: Cytotoxicity against human MRC5 cells assessed as growth inhibition after 72 hrs by SRB assay. The class given is cell-based. The settings on record: Homo sapiens, MRC5, 72 h; read-out: IC50. In short, it runs like this:
as §1
With `COc1cc(OC)c(C(=O)/C=C/c2cn(-c3ccccc3)nc2-c2cccnc2)c(OC)c1`, the IC50 was found to be 1300 nM.

Still in this assay, the particulars now being: mrc5.
Consider `COc1cc(OC)c(C(=O)/C=C/c2cn(-c3ccccc3)nc2-c2ccncc2)c(OC)c1`, for which the IC50 result is reported as “Non-Toxic”.

For the next assay, the system named is Huh-7. As to the kind of experiment: Growth inhibition of human HuH7 cells at cytotoxic IC100 measured every 10 mins for first 24 hrs and every 30 mins for remaining 48 hrs by RT-CES analysis. Format: functional, cell-based.
Settings: not given
In the case of `COc1cc(OC)c(C(=O)/C=C/c2cn(-c3ccccc3)nc2-c2ccncc2)c(OC)c1`, the “growth inhibition (GI)” value was “Active”.
Consider `COc1cc(OC)c(C(=O)/C=C/c2cn(-c3ccccc3)nc2-c2cccnc2)c(OC)c1`, for which the “growth inhibition (GI)” value was “Active”.

In another assay the test system is HepG2. The experiment in a line: Growth inhibition of human HepG2 cells at cytotoxic IC100 measured every 10 mins for first 24 hrs and every 30 mins for remaining 48 hrs by RT-CES analysis. Format: functional, cell-based.
Settings: not given
Regarding `COc1cc(OC)c(C(=O)/C=C/c2cn(-c3ccccc3)nc2-c2ccncc2)c(OC)c1`, the “growth inhibition (GI)” value is “Active”.
Same read-out and setting: in the case of `COc1cc(OC)c(C(=O)/C=C/c2cn(-c3ccccc3)nc2-c2cccnc2)c(OC)c1` it was “Active”.

For the next assay, the system named is Mahlavu. As to the kind of experiment: Growth inhibition of human Mahlavu cells at cytotoxic IC100 measured every 10 mins for first 24 hrs and every 30 mins for remaining 48 hrs by RT-CES analysis. The class given is functional, cell-based.
Settings: not given
Consider `COc1cc(OC)c(C(=O)/C=C/c2cn(-c3ccccc3)nc2-c2ccncc2)c(OC)c1`, for which the “growth inhibition (GI)” value is “Active”.
Same read-out and setting: for `COc1cc(OC)c(C(=O)/C=C/c2cn(-c3ccccc3)nc2-c2cccnc2)c(OC)c1` the value was “Active”.

The test system of a further assay is SNU-475. The experiment in a line: Growth inhibition of human SNU475 cells at cytotoxic IC100 measured every 10 mins for first 24 hrs and every 30 mins for remaining 48 hrs by RT-CES analysis. Format: functional, cell-based.
Settings: not given
As for `COc1cc(OC)c(C(=O)/C=C/c2cn(-c3ccccc3)nc2-c2ccncc2)c(OC)c1`, the “growth inhibition (GI)” value is “Active”.
Same read-out and setting: for `COc1cc(OC)c(C(=O)/C=C/c2cn(-c3ccccc3)nc2-c2cccnc2)c(OC)c1` the value was “Active”.

The next assay relates to HepG2. As to the kind of experiment: Induction of apoptosis in human HepG2 cells assessed as condensed nuclei at cytotoxic IC100 measured after 48 hrs by DAPI/Annexin-V-Fluos staining based fluorescent microscopic method. Format: functional, cell-based.
Settings: not given
The method in brief: (§2)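 Cells on coverslips were treated after 24 h in culture and stained 48 h later with Annexin-V-Fluos plus DAPI nuclear stain. Cells were then examined by fluorescence microscopy for Annexin V-positive cells with condensed nuclei.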
Turning to `COc1cc(OC)c(C(=O)/C=C/c2cn(-c3ccccc3)nc2-c2ccncc2)c(OC)c1`, the result was Active.
On the same count and under the same terms, for `COc1cc(OC)c(C(=O)/C=C/c2cn(-c3ccccc3)nc2-c2cccnc2)c(OC)c1` the value was “Active”.

The next assay concerns HepG2. As to the kind of experiment: Induction of apoptosis in human HepG2 cells assessed as condensed nuclei at cytotoxic IC100 measured after 72 hrs by light microscopic method. The class given is functional, cell-based.
Settings: not given
Consider `COc1cc(OC)c(C(=O)/C=C/c2cn(-c3ccccc3)nc2-c2ccncc2)c(OC)c1`, for which the result was Active.
Take `COc1cc(OC)c(C(=O)/C=C/c2cn(-c3ccccc3)nc2-c2cccnc2)c(OC)c1`: the result was Active.

A further assay concerns SNU-475. The experiment in a line: Induction of apoptosis in human SNU475 cells assessed as condensed nuclei at cytotoxic IC100 measured after 72 hrs by light microscopic method. Format: functional, cell-based.
Settings: not given
For `COc1cc(OC)c(C(=O)/C=C/c2cn(-c3ccccc3)nc2-c2ccncc2)c(OC)c1`, the outcome was Active.
For the compound `COc1cc(OC)c(C(=O)/C=C/c2cn(-c3ccccc3)nc2-c2cccnc2)c(OC)c1`, the outcome was Active.

Another assay has as its system SNU-475. The experiment in a line: Induction of apoptosis in human SNU475 cells assessed as condensed nuclei at cytotoxic IC100 measured after 48 hrs by DAPI/Annexin-V-Fluos staining based fluorescent microscopic method. The class given is functional, cell-based.
Settings: not given
The method in brief: as §2
On to `COc1cc(OC)c(C(=O)/C=C/c2cn(-c3ccccc3)nc2-c2ccncc2)c(OC)c1`, for which the result was Active.
Still for that read-out and setting: for `COc1cc(OC)c(C(=O)/C=C/c2cn(-c3ccccc3)nc2-c2cccnc2)c(OC)c1` the value was “Active”.

A further assay deals with SNU-475. The experiment in a line: Induction of apoptosis in human SNU475 cells assessed as PARP cleavage at cytotoxic IC100 measured after 24 hrs by Western blot method. Format: functional, cell-based.
Settings: not given
On the technique in general: A western blot detects proteins with antibodies after separation by electrophoresis.
Consider `COc1cc(OC)c(C(=O)/C=C/c2cn(-c3ccccc3)nc2-c2ccncc2)c(OC)c1`, for which the outcome was Active.
Same read-out and setting: in the case of `COc1cc(OC)c(C(=O)/C=C/c2cn(-c3ccccc3)nc2-c2cccnc2)c(OC)c1` it was “Active”.

A further assay has as its system HepG2. The experiment in a line: Induction of apoptosis in human HepG2 cells assessed as PARP cleavage at cytotoxic IC100 measured after 24 hrs by Western blot method. Format: functional, cell-based.
Settings: not given
For `COc1cc(OC)c(C(=O)/C=C/c2cn(-c3ccccc3)nc2-c2ccncc2)c(OC)c1`, the result was Active.
Consider `COc1cc(OC)c(C(=O)/C=C/c2cn(-c3ccccc3)nc2-c2cccnc2)c(OC)c1`, for which the outcome was Active.

The test system of another assay is HepG2. The experiment in a line: Induction of apoptosis in human HepG2 cells assessed as accumulation at G2/M phase at cytotoxic IC100 measured after 48 hrs by propidium iodide staining based flow cytometry. Format: functional, cell-based.
Settings: not given
The method in brief: (§3)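 After 24, 48 and 72 h, cells were fixed in ice-cold 70% ethanol for 3 h, stained with propidium iodide, and cell-cycle distribution was read on a MUSE Cell Analyzer.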
Take `COc1cc(OC)c(C(=O)/C=C/c2cn(-c3ccccc3)nc2-c2cccnc2)c(OC)c1`: the result was Active.

Another assay relates to HepG2. The experiment in a line: Induction of apoptosis in human HepG2 cells assessed as accumulation at subG1 phase at cytotoxic IC100 measured after 72 hrs by propidium iodide staining based flow cytometry.
Settings: not given
Format: functional, cell-based. In short, it runs like this: as §3
For orientation: A flow cytometer gives signals particle by particle.
With `COc1cc(OC)c(C(=O)/C=C/c2cn(-c3ccccc3)nc2-c2cccnc2)c(OC)c1`, the result was Active.

For another assay, the system named is SNU-475. The experiment in a line: Induction of apoptosis in human SNU475 cells assessed as accumulation at G2/M phase at cytotoxic IC100 measured after 48 hrs by propidium iodide staining based flow cytometry. The class given is functional, cell-based.
Settings: not given
In short, it runs like this:
as §3
With `COc1cc(OC)c(C(=O)/C=C/c2cn(-c3ccccc3)nc2-c2cccnc2)c(OC)c1`, the outcome was Active.

For another assay, the system named is SNU-475. As to the kind of experiment: Induction of apoptosis in human SNU475 cells assessed as accumulation at subG1 phase at cytotoxic IC100 measured after 72 hrs by propidium iodide staining based flow cytometry. The class given is functional, cell-based.
Settings: not given
The method in brief: as §3
Take `COc1cc(OC)c(C(=O)/C=C/c2cn(-c3ccccc3)nc2-c2cccnc2)c(OC)c1`: the result was Active.
